Test results taken from ChEMBL document CHEMBL1932946, “Design, synthesis and anticonvulsant evaluation of novel N-(4-substituted phenyl)-2-[4-(substituted) benzylidene]-hydrazinecarbothio amides” (Eur J Med Chem, 2012).
Calls of active or inactive are those of the source.

Tests used:
Mus musculus [1] = assay: Anticonvulsant activity in albino CF-1 mouse assessed as protection against 6 Hz psychomotor seizure at 100 mg/kg, ip after 1 hr by minimal clonic seizure test; format: functional
Outline: (§1)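 Male CF-1 albino mice (18–25 g) given compound i.p., suspended in 0.5% methyl cellulose, 100 mg/kg in screen. Four mice per time point challenged at 0.25, 0.5, 1.0, 2.0 and 4.0 h via corneal electrodes (32 mA, 3 s, 6 Hz). Protection = absence of psychomotor seizure (minimal clonic phase, automatistic behaviours). Scored as animals protected/tested.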

Mus musculus [2] = assay: Anticonvulsant activity in albino CF-1 mouse assessed as protection against 6 Hz psychomotor seizure at 100 mg/kg, ip after 0.5 hrs by minimal clonic seizure test; format: functional; conditions: route intraperitoneal; outline: as §1
Mus musculus [3] = assay: Anticonvulsant activity in albino CF-1 mouse assessed as protection against subcutaneous metrazol-induced seizure at 300 mg/kg, ip after 4 hrs; format: functional, organism-based; design: dose 300 mg/kg
Outline: (§2)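 Mice (male CF-1 albino, 18–25 g) pretreated i.p. with 30, 100 or 300 mg/kg in 0.5% methyl cellulose. Metrazol, at a dose convulsing 97% of animals, injected subcutaneously into the loose skin fold at the midline of the neck. Animals isolated and watched for 30 min for absence of seizure. Minimum dose active in half or more of mice recorded.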

Mus musculus [4] = assay: Anticonvulsant activity in albino CF-1 mouse assessed as protection against 6 Hz psychomotor seizure at 100 mg/kg, ip after 0.25 hrs by minimal clonic seizure test; format: functional; outline: as §1
Mus musculus [5] = assay: Anticonvulsant activity in albino CF-1 mouse assessed as protection against maximal electroshock-induced seizures at 300 mg/kg, ip after 0.5 hrs; format: functional, organism-based; design: dose 300 mg/kg
Outline: (§3)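 Male CF-1 albino mice (18–25 g) dosed i.p. at 30, 100 and 300 mg/kg as suspension in 0.5% methyl cellulose. 60 Hz alternating current, 50 mA, delivered 0.2 s via corneal electrodes primed with 0.5% tetracaine HCl electrolyte. Protection = abolition of hind limb tonic extensor component. Value reported is the minimum dose active in half or more of mice.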

Mus musculus [6] = assay: Anticonvulsant activity in albino CF-1 mouse assessed as protection against maximal electroshock-induced seizures at 300 mg/kg, ip after 2 hrs; format: functional, organism-based; design: dose 300 mg/kg; outline: as §3
Mus musculus [7] = assay: Neurotoxicity in albino CF-1 mouse assessed as minimum motor impairment at 300 mg/kg, ip after 0.5 hrs by rotarod test; format: toxicity, organism-based; design: dose 300 mg/kg, route intraperitoneal; conditions: in vivo
Outline: (§4)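 Minimal motor impairment assessed in male CF-1 albino mice (18–25 g) at 0.5 and 4 h after i.p. doses of 30, 100 and 300 mg/kg, given in 0.5% methyl cellulose. Minimum dose toxic in half or more of mice recorded.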

Mus musculus [8] = assay: Neurotoxicity in albino CF-1 mouse assessed as minimum motor impairment at 300 mg/kg, ip after 4 hrs by rotarod test; format: toxicity, organism-based; design: dose 300 mg/kg, route intraperitoneal; conditions: in vivo; outline: as §4
[9] = Octanol-phosphate buffer partition coefficient, log P of the compound at 5 mg after 24 hrs by UV spectroscopic analysis; format: physicochemical
Outline: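 5 mg compound added to 10 mL octanol plus 10 mL phosphate buffer in a stoppered tube. Mixture shaken mechanically 24 h at room temperature, then left 6 h in a separating funnel to equilibrate.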

Mus musculus [10] = assay: Anticonvulsant activity in albino CF-1 mouse assessed as protection against 6 Hz psychomotor seizure at 100 mg/kg, ip after 2 hrs by minimal clonic seizure test; format: functional; outline: as §1
Mus musculus [11] = assay: Anticonvulsant activity in ip dosed albino CF-1 mouse assessed as protection against maximal electroshock-induced seizures after 4 hrs; format: functional; conditions: albino CF-1, ip, read-out: MED; outline: as §3
Mus musculus [12] = assay: Anticonvulsant activity in albino CF-1 mouse assessed as protection against subcutaneous metrazol-induced seizure at 300 mg/kg, ip after 0.5 hrs; format: functional, organism-based; design: dose 300 mg/kg; outline: as §2
Mus musculus [13] = assay: Anticonvulsant activity in albino CF-1 mouse assessed as protection against 6 Hz psychomotor seizure at 100 mg/kg, ip after 4 hrs by minimal clonic seizure test; format: functional, organism-based; design: dose 100 mg/kg; outline: as §1
Mus musculus [14] = assay: Anticonvulsant activity in albino CF-1 mouse assessed as protection against maximal electroshock-induced seizures at 300 mg/kg, ip after 4 hrs; format: functional, organism-based; design: dose 300 mg/kg; outline: as §3
Mus musculus [15] = assay: Anticonvulsant activity in ip dosed albino CF-1 mouse assessed as protection against subcutaneous metrazol-induced seizures after 0.5 hrs; format: functional; conditions: albino CF-1, 0.5 h, read-out: MED
Outline: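 Male CF-1 mice (18–25 g) were given compound i.p. at 30, 100 or 300 mg/kg, suspended in 0.5% methyl cellulose. Metrazol was injected subcutaneously into a loose skin fold at the neck midline, at the dose that induces convulsions in 97% of animals. Mice were isolated and watched for 30 min for absence of seizure. The value reported is the minimum dose active in half or more of mice.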

Rattus norvegicus [16] = assay: Acute toxicity in albino Sprague-Dawley rat pilocarpine-induced status prevention model at 100 mg/kg, ip measured 0.25 hrs post pilocarpine challenge; format: organism-based; design: dose 100 mg/kg, route intraperitoneal; conditions: in vivo
Outline: (§5)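 Acute motor-impairment screen in the PISP programme, using male Sprague Dawley rats. Compound was suspended in 0.5% methyl cellulose and given i.p. at 100, 300 or 600 mg/kg. Two rats were used per dose. Behaviour was closely observed and recorded over a 4 h period at 0.25, 0.5, 1.0, 2.0 and 4.0 h. The result is scored as number toxic over number tested.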

Rattus norvegicus [17] = assay: Acute toxicity in albino Sprague-Dawley rat pilocarpine-induced status prevention model at 300 mg/kg, ip measured 2 hrs post pilocarpine challenge; format: organism-based; design: dose 300 mg/kg, route intraperitoneal; conditions: in vivo; outline: as §5
Rattus norvegicus [18] = assay: Acute toxicity in albino Sprague-Dawley rat pilocarpine-induced status prevention model at 100 mg/kg, ip measured 1 hr post pilocarpine challenge; format: organism-based; design: dose 100 mg/kg, route intraperitoneal; conditions: in vivo; outline: as §5
Rattus norvegicus [19] = assay: Acute toxicity in albino Sprague-Dawley rat pilocarpine-induced status prevention model at 600 mg/kg, ip measured 0.5 hrs post pilocarpine challenge; format: organism-based; design: dose 600 mg/kg, route intraperitoneal; conditions: in vivo; outline: as §5
Rattus norvegicus [20] = assay: Acute toxicity in albino Sprague-Dawley rat pilocarpine-induced status prevention model at 300 mg/kg, ip measured 0.5 hrs post pilocarpine challenge; format: organism-based; design: dose 300 mg/kg, route intraperitoneal; conditions: in vivo; outline: as §5
Rattus norvegicus [21] = assay: Acute toxicity in albino Sprague-Dawley rat pilocarpine-induced status prevention model at 100 mg/kg, ip measured 0.5 hrs post pilocarpine challenge; format: organism-based; design: dose 100 mg/kg, route intraperitoneal; conditions: in vivo; outline: as §5
Rattus norvegicus [22] = assay: Acute toxicity in albino Sprague-Dawley rat pilocarpine-induced status prevention model at 300 mg/kg, ip measured 0.25 hrs post pilocarpine challenge; format: organism-based; design: dose 300 mg/kg, route intraperitoneal; conditions: in vivo; outline: as §5
Rattus norvegicus [23] = assay: Acute toxicity in albino Sprague-Dawley rat pilocarpine-induced status prevention model at 600 mg/kg, ip measured 1 hr post pilocarpine challenge; format: organism-based; design: dose 600 mg/kg, route intraperitoneal; conditions: in vivo; outline: as §5
Rattus norvegicus [24] = assay: Acute toxicity in albino Sprague-Dawley rat pilocarpine-induced status prevention model at 600 mg/kg, ip measured 2 hrs post pilocarpine challenge; format: organism-based; design: dose 600 mg/kg, route intraperitoneal; conditions: in vivo; outline: as §5
Rattus norvegicus [25] = assay: Acute toxicity in albino Sprague-Dawley rat pilocarpine-induced status prevention model at 600 mg/kg, ip measured 4 hrs post pilocarpine challenge; format: organism-based; design: dose 600 mg/kg, route intraperitoneal; conditions: in vivo; outline: as §5
Rattus norvegicus [26] = assay: Acute toxicity in albino Sprague-Dawley rat pilocarpine-induced status prevention model at 300 mg/kg, ip measured 1 hr post pilocarpine challenge; format: organism-based; design: dose 300 mg/kg, route intraperitoneal; conditions: in vivo; outline: as §5
Rattus norvegicus [27] = assay: Acute toxicity in albino Sprague-Dawley rat pilocarpine-induced status prevention model at 300 mg/kg, ip measured 4 hrs post pilocarpine challenge; format: organism-based; design: dose 300 mg/kg, route intraperitoneal; conditions: in vivo; outline: as §5
Rattus norvegicus [28] = assay: Acute toxicity in albino Sprague-Dawley rat pilocarpine-induced status prevention model at 100 mg/kg, ip measured 4 hrs post pilocarpine challenge; format: organism-based; design: dose 100 mg/kg, route intraperitoneal; conditions: in vivo; outline: as §5
Rattus norvegicus [29] = assay: Acute toxicity in albino Sprague-Dawley rat pilocarpine-induced status prevention model at 100 mg/kg, ip measured 2 hrs post pilocarpine challenge; format: organism-based; design: dose 100 mg/kg, route intraperitoneal; conditions: in vivo; outline: as §5
Rattus norvegicus [30] = assay: Acute toxicity in albino Sprague-Dawley rat pilocarpine-induced status prevention model at 600 mg/kg, ip measured 0.25 hrs post pilocarpine challenge; format: organism-based; design: dose 600 mg/kg, route intraperitoneal; conditions: in vivo; outline: as §5
Mus musculus [31] = assay: Anticonvulsant activity in ip dosed albino CF-1 mouse assessed as protection against maximal electroshock-induced seizures after 0.5 hrs; format: functional; conditions: albino CF-1, ip, read-out: MED
Outline: (§6)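 Male CF-1 mice (18–25 g) received compound suspended in 0.5% methyl cellulose, i.p. at 30, 100 or 300 mg/kg. A 60 Hz alternating current (50 mA, 0.2 s) was delivered through corneal electrodes primed with 0.5% tetracaine HCl. Protection was defined as abolition of the hind limb tonic extensor component. The value reported is the minimum dose active in half or more of mice.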

Mus musculus [32] = assay: Anticonvulsant activity in ip dosed albino CF-1 mouse assessed as protection against maximal electroshock-induced seizures after 2 hrs; format: functional; conditions: albino CF-1, ip, read-out: MED; outline: as §6
Mus musculus [33] = species on record: Mus musculus; assay: Protective index, ratio of TD50 for albino CF-1 mouse to ED50 for albino CF-1 mouse by 6 Hz psychomotor seizure test; format: functional
[34] = Neuroprotective activity in hippocampal slice assessed as protection against kainic acid-induced cell death using propidium iodide staining; format: functional, tissue-based; conditions: Hippocampus
Outline: (§7)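 Qualitative primary screen on organotypic hippocampal slice cultures. Cell death induced by NMDA or kainic acid, with or without test compound. Propidium iodide present in all wells; PI fluorescence intensity taken as proportional to cell death.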

[35] = Neuroprotective activity in hippocampal slice assessed as protection against NMDA-induced cell death using propidium iodide staining; format: functional, tissue-based; conditions: Hippocampus; outline: as §7
Mus musculus [36] = assay: Anticonvulsant activity in ip dosed albino CF-1 mouse assessed as protection against 6 Hz psychomotor seizure after 0.5 hrs by minimal clonic seizure test; format: functional; conditions: albino CF-1, ip; outline: as §1
[37] = Neurotoxicity in ip dosed albino CF-1 mouse assessed as minimum motor impairment after 0.5 hrs by rotarod test; format: toxicity, organism-based; conditions: in vivo

SMILES	Activity (Mus musculus [1])	Activity (Mus musculus [2]) [%]	Activity (Mus musculus [3])	Activity (Mus musculus [4])	Activity (Mus musculus [5])	Activity (Mus musculus [6])	Activity (Mus musculus [7])	Activity (Mus musculus [8])	logP at 24 h [9]	Activity (Mus musculus [10])	minimal effective dose (Mus musculus [11]) [mg/kg]	Activity (Mus musculus [12])	Activity (Mus musculus [13])	further results
S=C(N/N=C/c1ccc(Oc2ccc(Br)cc2)cc1)Nc1ccc(Br)cc1	inactive	75	inactive	inactive	inactive	inactive	Non-toxic	Non-toxic	6.53	inactive	300	inactive	inactive	
CCCC(CCC)C(=O)[O-].[Na+] [VALPROATE SODIUM]			inactive		inactive	inactive	Non-toxic	Non-toxic						Activity (Mus musculus [14]): inactive; minimal effective dose (Mus musculus [15]): 300 mg/kg
Cc1cc(Oc2ccc(/C=N/NC(=S)Nc3ccc(Br)cc3)cc2)ccc1Cl		75		Active			Non-toxic	Non-toxic	7.89				inactive	Activity (Mus musculus [1]; route intraperitoneal): 50%; Activity (Rattus norvegicus [16]): Non-toxic; Activity (Rattus norvegicus [17]): Non-toxic; Activity (Rattus norvegicus [18]): Non-toxic; Activity (Rattus norvegicus [19]): Non-toxic; Activity (Rattus norvegicus [20]): Non-toxic; Activity (Rattus norvegicus [21]): Non-toxic; Activity (Mus musculus [10]; route intraperitoneal): 50%; Activity (Rattus norvegicus [22]): Non-toxic; Activity (Rattus norvegicus [23]): Non-toxic; Activity (Rattus norvegicus [24]): Non-toxic; Activity (Rattus norvegicus [25]): Non-toxic; Activity (Rattus norvegicus [26]): Non-toxic; Activity (Rattus norvegicus [27]): Non-toxic; Activity (Rattus norvegicus [28]): Non-toxic; Activity (Rattus norvegicus [29]): Non-toxic; Activity (Rattus norvegicus [30]): Non-toxic
O=C1NC(=O)C(c2ccccc2)(c2ccccc2)N1 [PHENYTOIN]			inactive								30	inactive		minimal effective dose (Mus musculus [31]): 30 mg/kg; minimal effective dose (Mus musculus [32]): 30 mg/kg
Fc1ccc(NC(=S)N/N=C/c2ccc(Oc3ccc(Cl)cc3)cc2)cc1	Active	100					Non-toxic	Non-toxic	5.78	Active			Active	Ratio TD50/ED50 (Mus musculus [33]): >2.5; Activity [34]: inactive; Activity (Mus musculus [4]; route intraperitoneal): 75%; Activity [35]: inactive; ED50 (Mus musculus [36]): > 200 mg/kg; TD50 at 0.5 h [37]: > 500 mg/kg
